Assays:
[1] = target: T1, Estrogen receptor (Mus musculus) (UniProt O08537+P19785); experiment: (§1) Uterotrophic effect in mice at 0 ug dose; format: functional, tissue-based; set-up: unit not given here; details: Uterus
How it was run: (§2)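 Immature female NMRI mice, 20 days old, 10 per group, given daily sc injections of 0.1 mL olive oil solution for 3 days. Uteri removed 24 h after the last dose, fixed in Bouin's solution, washed, dried and weighed. Antiestrogenic testing measured inhibition of estrone-stimulated uterine growth.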

[2] = target: T1, Estrogen receptor (Mus musculus); experiment: (§3) Uterotrophic effect in mice at 1 ug dose; format: functional, tissue-based; details: Uterus; how it was run: as §2
[3] = target: T1, Estrogen receptor (Mus musculus); experiment: (§4) Uterotrophic effect in mice at 10 ug dose; format: functional, tissue-based; set-up: unit not given here; details: Uterus; how it was run: as §2
[4] = target: T1, Estrogen receptor (Mus musculus); experiment: (§5) Uterotrophic effect in mice at 100 ug dose; format: functional, tissue-based; set-up: unit not given here; details: Uterus; how it was run: as §2
[5] = target: T1, Estrogen receptor (Mus musculus); experiment: Uterotrophic effect in mice at 1000 ug dose; format: functional, tissue-based; set-up: unit not given here; details: Uterus; how it was run: as §2
[6] = target: T1, Estrogen receptor (Mus musculus); experiment: as §1; format: functional, tissue-based; set-up: unit not given here; details: Uterus; how it was run: as §2; remark: listed apart in the source
[7] = target: T1, Estrogen receptor (Mus musculus); experiment: as §5; format: functional, tissue-based; set-up: unit not given here; details: Uterus; how it was run: as §2; remark: listed apart in the source
[8] = target: T1, Estrogen receptor (Mus musculus); experiment: Uterotrophic effect in mice at 25 ug dose; format: functional, tissue-based; set-up: unit not given here; details: Uterus; how it was run: as §2
[9] = target: T1, Estrogen receptor (Mus musculus); experiment: Uterotrophic effect in mice at 500 ug dose; format: functional, tissue-based; set-up: unit not given here; details: Uterus; how it was run: as §2
[10] = target: T1, Estrogen receptor (Mus musculus); experiment: Uterotrophic effect in mice at 5 ug dose; format: functional, tissue-based; details: Uterus; how it was run: as §2
[11] = target: T1, Estrogen receptor (Mus musculus); experiment: Uterotrophic effect in BD2F mice bearing transplantable hormone dependent MXT at 2.76 mg dose; format: functional, tissue-based; details: Uterus
How it was run: (§6)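 MXT-bearing female BD2F1 mice (10 per group) dosed sc in olive oil three times weekly for 6 weeks from the day after tumor transplantation. Uteri excised at sacrifice and dry weight determined; values given as mean ± SD.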

[12] = target: T1, Estrogen receptor (Mus musculus); experiment: Anti-uterotrophic effect in mice at 25 ug dose; format: functional
How it was run: (§7)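 Immature female NMRI mice, 20 days old (14.5 ± 1.2 g), randomized into groups of 10. Each received a daily sc injection of compound in 0.1 mL olive oil for 3 days, given together with estrone. Uteri were taken 24 h after the last injection, fixed in Bouin's solution, washed, dried and weighed. The read-out was inhibition of estrone-stimulated uterine growth.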

[13] = target: T1, Estrogen receptor (Mus musculus); experiment: Uterotrophic effect in BD2F mice bearing transplantable hormone dependent MXT at 13.80 mg dose; format: functional, tissue-based; details: Uterus; how it was run: as §6
Mus musculus [14] = species on record: Mus musculus; experiment: Relative average tumor wet weight in treated compared to untreated mice at 13.80 mg dose; format: functional
How it was run: (§8)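 MXT mammary tumor pieces of 1-2 mm³ from syngeneic donors were implanted sc by trocar into female BD2F₁ mice aged 8-10 weeks (20.0 ± 1.7 g), groups of 10. From the next day, compound in olive oil was given sc three times weekly for 6 weeks. Tumor wet weight was measured at the end and expressed as % T/C.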

Mus musculus [15] = species on record: Mus musculus; experiment: Relative average tumor wet weight in treated compared to untreated mice at 2.76 mg dose; format: functional
How it was run: (§9)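 Syngeneic female BD2F1 mice (8–10 weeks) received sc trocar implants of 1–2-mm³ MXT tumor pieces, 10 per group. Treatment began the next day: sc doses in olive oil (solution or suspension), three times weekly for 6 weeks. Tamoxifen-treated control group included. Tumor wet weight measured at sacrifice; expressed as % T/C versus untreated controls.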

[16] = target: T1, Estrogen receptor (Mus musculus); experiment: as §3; format: functional, tissue-based; set-up: unit not given here; details: Uterus; how it was run: as §2
[17] = target: T1, Estrogen receptor (Mus musculus); experiment: Uterotrophic effect in mice at 0.1 ug dose; format: functional, tissue-based; set-up: unit not given here; details: Uterus; how it was run: as §2
[18] = target: T1, Estrogen receptor (Mus musculus); experiment: Uterotrophic effect in BD2F mice bearing transplantable hormone dependent MXT at 4 mg dose; format: functional, tissue-based; how it was run: as §6
[19] = target: T1, Estrogen receptor (Mus musculus); experiment: Uterotrophic effect in BD2F mice bearing transplantable hormone dependent MXT at 0.8 mg dose; format: functional, tissue-based; how it was run: as §6
Mus musculus [20] = species on record: Mus musculus; experiment: Relative average tumor wet weight in treated compared to untreated mice at 0.8 mg dose; format: functional; how it was run: as §8
Mus musculus [21] = species on record: Mus musculus; experiment: Relative average tumor wet weight in treated compared to untreated mice at 4 mg dose; format: functional; how it was run: as §9
[22] = target: T1, Estrogen receptor (Mus musculus); experiment: as §4; format: functional, tissue-based; details: Uterus; how it was run: as §2
[23] = target: T1, Estrogen receptor (Mus musculus); experiment: Anti-uterotrophic effect in mice at 500 ug dose; format: functional; how it was run: as §7

T1 sequence (O08537 whole entry, looked up): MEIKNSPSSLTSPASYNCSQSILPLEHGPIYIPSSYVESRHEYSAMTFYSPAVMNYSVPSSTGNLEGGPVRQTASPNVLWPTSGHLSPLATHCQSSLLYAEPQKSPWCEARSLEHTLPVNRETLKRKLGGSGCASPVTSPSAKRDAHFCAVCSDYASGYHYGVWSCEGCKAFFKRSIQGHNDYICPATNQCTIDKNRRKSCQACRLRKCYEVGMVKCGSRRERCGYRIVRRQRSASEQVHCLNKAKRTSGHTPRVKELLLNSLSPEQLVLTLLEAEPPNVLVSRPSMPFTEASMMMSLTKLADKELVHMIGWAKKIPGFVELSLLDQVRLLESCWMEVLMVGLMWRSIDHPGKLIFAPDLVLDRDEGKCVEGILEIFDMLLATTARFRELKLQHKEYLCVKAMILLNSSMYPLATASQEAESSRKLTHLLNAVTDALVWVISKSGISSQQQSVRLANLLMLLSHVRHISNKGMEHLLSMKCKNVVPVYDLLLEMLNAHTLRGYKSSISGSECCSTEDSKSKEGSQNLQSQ
T1 sequence (P19785 whole entry, looked up): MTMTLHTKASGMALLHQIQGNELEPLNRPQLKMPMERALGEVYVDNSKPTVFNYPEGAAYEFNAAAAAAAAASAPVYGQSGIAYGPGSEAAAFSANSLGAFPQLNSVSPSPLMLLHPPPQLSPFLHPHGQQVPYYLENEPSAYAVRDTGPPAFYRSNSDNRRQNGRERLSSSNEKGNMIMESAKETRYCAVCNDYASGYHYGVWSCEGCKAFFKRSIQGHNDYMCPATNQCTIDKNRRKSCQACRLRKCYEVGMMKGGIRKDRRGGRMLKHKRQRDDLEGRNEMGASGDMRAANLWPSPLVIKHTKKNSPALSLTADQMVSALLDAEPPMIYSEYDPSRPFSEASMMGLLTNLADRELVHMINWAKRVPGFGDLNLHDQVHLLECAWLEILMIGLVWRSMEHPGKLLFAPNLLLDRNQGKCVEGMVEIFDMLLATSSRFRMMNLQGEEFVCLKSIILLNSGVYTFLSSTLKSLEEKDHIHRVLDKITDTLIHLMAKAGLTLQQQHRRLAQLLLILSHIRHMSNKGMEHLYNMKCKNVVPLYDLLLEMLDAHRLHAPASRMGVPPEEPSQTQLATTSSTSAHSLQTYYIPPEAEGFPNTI

Effect [1]	Effect [3]	Effect [4]	Effect [5]	Effect [6]	Effect [7]	Effect [8]	Effect [9]	Effect [10]	Effect [11]	Effect [13]	SMILES	TC (Mus musculus [14]) [%]	TC (Mus musculus [15]) [%]	also measured
16.7	25.4	35.9	41.8	14.8	39.8	32	48.7	39.2	74.7	70.4	C/C(=C(/C)c1ccc(O)cc1)c1ccc(O)cc1 [DIMETHYLSTILBESTROL]	46.2	69.5	Effect [2]: 20.6; inhibition [12]: 30.1%
10.8	35.4										Oc1ccc([C@H]([C@H](c2ccc(O)cc2)C(F)(F)F)C(F)(F)F)cc1			Effect [16]: 42.5; Effect [17]: 46.9; Uterus effect [18]: 188; Uterus effect [19]: 136; TC (Mus musculus [20]): 21.3%; TC (Mus musculus [21]): 7.2%
13.3		13.8	12.8	12.9	43.5	42.3	33.1	37.2	80.7	88.4	C/C(=C(/C)c1cccc(O)c1)c1cccc(O)c1	69.9	88	Effect [22]: 12.2; inhibition [23]: 27.2%
